Reference: publication PMC4806784 (Investigational new drugs, 2015)

How the values were obtained:
[1] = Safety and tolerability; type: in vivo
[2] = tested on: advanced and/or refractory solid tumors; experiment: Tumor response; type: in vivo, human
[3] = tested on: AURKA, AURKB, BIRC5, PRC1, TACC3, DLGAP5 [DLG7], and NDC80 [KNTC2]; experiment: Gene expression PD biomarkers by quantitative RT-PCR on hair follicle RNA; type: in vivo, human; conditions: Panel 1 (MT), p < 0.05 unadjusted
[4] = tested on: AK-A; conditions: adenosine triphosphate-competitive inhibitor; cited from earlier work
[5] = tested on: phospho-Aurora B (pAurB) and phospho-histone H3 (pHH3); experiment: Immunohistochemistry of hair follicles and skin biopsies; type: in vivo, human; conditions: Panel 1 (MT), pre- and post-dose hair follicles and skin biopsies
Procedure, shortened: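 Plucked scalp hair follicles (from at least 15 hair shafts) and skin punch biopsies were taken pre-dose and on Cycle 1 Day 2, 4 (±1) h after the third oral BID Q12hr dose. Only Panel 1 monotherapy patients were sampled. Phospho-Aurora B and phospho-histone H3 were assessed by immunohistochemistry as change from baseline.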

[6] = tested on: other kinases, including both Aurora B and Aurora C; conditions: cited from earlier work
[7] = tested on: HeLaS3 cells; conditions: cited from earlier work
[8] = tested on: human tumor cell lines and xenograft models; conditions: subset of human tumor cell lines and xenograft models; cited from earlier work
[9] = Panel 2: MK-5108 CT with docetaxel 60 mg/m^2 (n = 17)
[10] = Panel 2: MK-5108 CT with docetaxel (N = 17)
[11] = Panel 2: (N = 17) MK-5108 CT with docetaxel

For `O=C(O)[C@]1(Cc2cccc(Nc3nccs3)n2)CC[C@@H](Oc2cccc(Cl)c2F)CC1` [MK-5108], the “AEs (all grades and doses) by SOC: General disorders and administration site conditions” value ([1]; Panel 2 (CT), 15/17) was 88.2%, the Death [1, 9] was 0 n (%) and the “Discontinued treatment due to a drug-related AE” value [1, 9] was 1 (5.9) n (%). For the same compound, the “Discontinued treatment due to a drug-related SAE” value [1, 9] was 1 (5.9) n (%), the “Discontinued treatment due to an SAE” value [1, 9] was 2 (11.8) n (%) and the “Discontinued treatment due to any AE” value [1, 9] was 2 (11.8) n (%). The “Patients with any AE” value [1, 9] was 17 (100.0) n (%), the “Patients with drug-related AE” value [1, 9] was 15 (88.2) n (%) and the “Patients with no AE” value [1, 9] was 0 n. The “Patients with serious AE” value [1, 9] was 9 (52.9) n (%), the “Patients with serious drug-related AE” value [1, 9] was 4 (23.5) n (%) and the “Drug-related AEs by SOC: Blood and lymphatic system disorders” value [1, 10] was 14 (82.4) n (%). The “Drug-related AEs by SOC: Gastrointestinal disorders” value [1, 10] was 11 (64.7) n (%), the “Drug-related AEs by SOC: General disorders and administration site conditions” value [1, 10] was 11 (64.7) n (%) and the “Drug-related AEs by SOC: Infections and infestations” value [1, 10] was 4 (23.5) n (%). For the same compound, the “Drug-related AEs by SOC: Investigations” value [1, 10] was 5 (29.4) n (%), the “Drug-related AEs by SOC: Metabolism and nutrition disorders” value [1, 10] was 9 (52.9) n (%) and the “Drug-related AEs by SOC: Musculoskeletal and connective tissue disorders” value [1, 10] was 5 (29.4) n (%). For the same compound, the “Drug-related AEs by SOC: Nervous system disorders” value [1, 10] was 3 (17.6) n (%), the “Drug-related AEs by SOC: Respiratory, thoracic and mediastinal disorders” value [1, 10] was 5 (29.4) n (%) and the “Drug-related AEs by SOC: Skin and subcutaneous tissue disorders” value [1, 10] was 8 (47.1) n (%). For the same compound, the “Drug-related AEs by SOC: Vascular disorders” value [1, 10] was 2 (11.8) n (%), the “Patients with drug-related AEs, highest grade: Grade 1” value [1, 10] was 0 (0.0) n (%) and the “Patients with drug-related AEs, highest grade: Grade 2” value [1, 10] was 3 (17.6) n (%). For the same compound, the “Patients with drug-related AEs, highest grade: Grade 3” value [1, 10] was 6 (35.3) n (%), the “Patients with drug-related AEs, highest grade: Grade 4” value [1, 10] was 6 (35.3) n (%) and the “Patients with no drug-related AEs” value [1, 10] was 2 (11.8) n (%). For the same compound, the “Patients with one or more drug-related AEs” value [1, 10] was 15 (88.2) n (%), the “Drug-related AEs by SOC: Blood and lymphatic system disorders” value ([1]; Total (N = 35)) was 20 (57.1) n (%) and the “Drug-related AEs by SOC: Gastrointestinal disorders” value ([1]; Total (N = 35)) was 19 (54.3) n (%). For the same compound, the “Drug-related AEs by SOC: General disorders and administration site conditions” value ([1]; Total (N = 35)) was 20 (57.1) n (%), the “Drug-related AEs by SOC: Infections and infestations” value ([1]; Total (N = 35)) was 4 (11.4) n (%) and the “Drug-related AEs by SOC: Investigations” value ([1]; Total (N = 35)) was 8 (22.9) n (%). For the same compound, the “Drug-related AEs by SOC: Metabolism and nutrition disorders” value ([1]; Total (N = 35)) was 13 (37.1) n (%), the “Drug-related AEs by SOC: Musculoskeletal and connective tissue disorders” value ([1]; Total (N = 35)) was 7 (20.0) n (%) and the “Drug-related AEs by SOC: Nervous system disorders” value ([1]; Total (N = 35)) was 7 (20.0) n (%). For the same compound, the “Drug-related AEs by SOC: Respiratory, thoracic and mediastinal disorders” value ([1]; Total (N = 35)) was 7 (20.0) n (%), the “Drug-related AEs by SOC: Skin and subcutaneous tissue disorders” value ([1]; Total (N = 35)) was 10 (28.6) n (%) and the “Drug-related AEs by SOC: Vascular disorders” value ([1]; Total (N = 35)) was 2 (5.7) n (%). For the same compound, the “Patients with drug-related AEs, highest grade: Grade 1” value ([1]; Total (N = 35)) was 4 (11.4) n (%), the “Patients with drug-related AEs, highest grade: Grade 2” value ([1]; Total (N = 35)) was 8 (22.9) n (%) and the “Patients with drug-related AEs, highest grade: Grade 3” value ([1]; Total (N = 35)) was 7 (20.0) n (%). The “Patients with drug-related AEs, highest grade: Grade 4” value ([1]; Total (N = 35)) was 7 (20.0) n (%), the “Patients with no drug-related AEs” value ([1]; Total (N = 35)) was 9 (25.7) n (%) and the “Patients with one or more drug-related AEs” value ([1]; Total (N = 35)) was 26 (74.3) n (%). The Partial Response ([2]; MK-5108 225 Q12hr (450 mg/day) CT, 1 patient) was 5.9%, the stable disease ([2]; MK-5108 CT, 7 patients) was 41.2% and the Progressive Disease ([2]; MK-5108 MT, 8 patients) was 44.4%. The stable disease ([2]; MK-5108 MT, 9 patients) was 50%, the “best response: stable disease (patients/evaluable)” value ([2]; Panel 1 (MT)) was 9/17 and the “median duration of stable disease” value ([2]; Panel 1 (MT)) was 88 days. For the same compound, the “Partial Response” value ([2]; Panel 1: (N = 18) MK-5108 MT) was 0 (0.0) n (%), the “Progressive Disease” value ([2]; Panel 1: (N = 18) MK-5108 MT) was 8 (44.4) n (%) and the “Tumor response category: Discontinued due to AE” value ([2]; Panel 1: (N = 18) MK-5108 MT) was 1 (5.6) n (%). For the same compound, the “stable disease” value ([2]; Panel 1: (N = 18) MK-5108 MT) was 9 (50.0) n (%), the “best response: SD (patients/evaluable)” value ([2]; Panel2 (CT)) was 7/16 and the “median duration of stable disease” value ([2]; Panel2 (CT)) was 48 days. The “best response: PR (patients/evaluable)” value ([2]; Panel2 (CT), 450 mg/day) was 1/16, the “Partial Response” value [2, 11] was 1 (5.9) n (%) and the “Progressive Disease” value [2, 11] was 8 (47.1) n (%). For the same compound, the “Tumor response category: Discontinued due to AE” value [2, 11] was 1 (5.9) n (%), the “stable disease” value [2, 11] was 7 (41.2) n (%) and the complete responses ([2]; either of the treatment panels) was “no complete responses”. For the same compound, the “genes (of seven) with significant dose-related changes in the expected direction” value [3] was 5 genes, the IC50 [4] was 0.064 nM and the “change from baseline in pHH3 and pAurB (IHC)” value [5] was “no clear dose-related increases”. For the same compound, the “target specificity relative to other kinases” value [6] was “comparatively high target specificity”, the “apoptosis in combination with docetaxel” value [7] was “robustly potentiated apoptosis” and the single-agent activity [8] was “modest single-agent activity”.
